For 37 sequences, folding enthalpy and Tm results are on record in the array DNA melting data of Ke et al. (doi:10.1101/2024.01.08.574731).

Data set [1] can be described thus: folding enthalpy; higher = less favourable; fluorescence melt of hairpins on a sequencing array, two-state fit. Particulars: sodium 0.088 M. An outline of the steps: (§1)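 Cy3 fluorescence of library hairpins on a sequenced MiSeq flow cell, with annealed Cy3 and quencher oligos, was imaged in 50 mM Na-HEPES pH 8.0, 25 mM NaCl in 2.5 °C steps up to 60 °C. Signals were normalised to pre-quench Cy3 and to control variants. Melting temperature and folding enthalpy came from bootstrapped two-state fits, inverse-variance combined over four replicates. Fitted temperatures were raised by 9.35 °C to match UV melts.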

A short description of data set [2]: melting temperature; fluorescence melt of hairpins on a sequencing array, two-state fit, raised by 9.35 °C to match UV melts. The conditions noted are these: sodium 0.088 M. An outline of the steps: as §1

In the case of GCCTAGCCGAAAGGCGGC (((..(((....)))))), the folding enthalpy in data set [1] was -14.1 kcal/mol. Further, in data set [2], the Tm was determined as 59.7 °C.

GATCGGGCAACCGATC ((((((....)))))): in data set [1], the folding enthalpy is -34.4 kcal/mol. Besides, the Tm in data set [2] was found to be 65.4 °C.

Regarding GCACAGGGAAACCTGCGC ((.((((....)))).)), the folding enthalpy in data set [1] is -44.3 kcal/mol. In data set [2], the Tm amounted to 51.8 °C.

Take GCGAATCGAAAGATCCGC (((.(((....))).))): in data set [1], the folding enthalpy is -47 kcal/mol. In data set [2], the Tm was 52.3 °C.

On to GATCGAGGGTCGATC ((((((...)))))), for which the folding enthalpy in data set [1] is -32.3 kcal/mol. Moreover, the Tm in data set [2] was found to be 51 °C.

Consider GTTGATGGAAACATTGAC ((..(((....)))..)), for which the folding enthalpy in data set [1] was -13.7 kcal/mol. Also, the Tm in data set [2] turned out to be 29.5 °C.

On to GCGTGTGGAAACGCATGC ((.((.(....).)).)), for which the folding enthalpy in data set [1] was -23.4 kcal/mol. Moreover, in data set [2], the Tm turned out to be 47.4 °C.

On to GCCGATGGAAACACCGGC ((((.((....)).)))), for which the folding enthalpy in data set [1] is -42.9 kcal/mol. The Tm in data set [2] is 52.4 °C.

Consider GATTCCGAAAGGAAAATC ((((((....)))..))), for which the folding enthalpy in data set [1] is -14 kcal/mol. Further, the Tm in data set [2] was determined as 32.3 °C.

Regarding GTCCGGTCGAAAGACGAC (((..(((....)))))), the folding enthalpy in data set [1] was -12.6 kcal/mol. In addition, the Tm in data set [2] worked out at 38.5 °C.

As for GATCCCACGGGGGATC ((((((....)))))), the folding enthalpy in data set [1] is -35.8 kcal/mol. The Tm in data set [2] amounted to 61.3 °C.

On to GCATAAGCGAAAGCTTGC (((..(((....)))))), for which the folding enthalpy in data set [1] was -14.7 kcal/mol. In addition, in data set [2], the Tm is 46.3 °C.

Take GCTCGGCGAAAGCATAGC (((..((....))..))): the folding enthalpy in data set [1] is -12.3 kcal/mol. The Tm in data set [2] was 44 °C.

For GGTGTGGGAAACCGCATC (.((.((....)).)).), the folding enthalpy in data set [1] is -23.7 kcal/mol. Also, the Tm in data set [2] came out at 41.9 °C.

On to GGTACGAAAGTACC (((((....))))), for which the folding enthalpy in data set [1] was -30.4 kcal/mol. In addition, in data set [2], the Tm amounted to 65.8 °C.

For the sequence GGACTGGGAAACCAGCCC ((.((((....)))).)), the folding enthalpy in data set [1] was -20.5 kcal/mol. Moreover, the Tm in data set [2] came to 50.4 °C.

Consider GCCTTGCGAAAGCAATGC ((.((((....)))).)), for which the folding enthalpy in data set [1] was -17.4 kcal/mol. Further, in data set [2], the Tm was found to be 56.9 °C.

In the case of GATACCGAAAGGTAATC ((((((....))).))), the folding enthalpy in data set [1] is -18.9 kcal/mol. In data set [2], the Tm was determined as 39 °C.

Take GGGATACGAAAGTACCCC (((.(((....))).))): the folding enthalpy in data set [1] was -37.4 kcal/mol. The Tm in data set [2] was 50.8 °C.

As to GCAGGGCGAAAGCTCCGC ((.(.((....)).).)), in data set [1], the folding enthalpy was -17.6 kcal/mol. Further, in data set [2], the Tm amounted to 49.5 °C.

GACGTAGCGAAAGCTGTC (((..(((....)))))): the folding enthalpy in data set [1] was -17.7 kcal/mol. Besides, in data set [2], the Tm came out at 47.1 °C.

GATCCTAAACAGGATC ((((((....)))))): the folding enthalpy in data set [1] was -31.5 kcal/mol. For the same sequence, the Tm in data set [2] was 49 °C.

Regarding GTGCGTGGAAACGCGTAC ((.((.(....).)).)), in data set [1], the folding enthalpy was -10.9 kcal/mol. Also, the Tm in data set [2] amounted to 42.7 °C.

GATCCATGCATGGATC ((((((....)))))): in data set [1], the folding enthalpy was -42.5 kcal/mol. Also, the Tm in data set [2] stood at 58.8 °C.

GCTGATGGAAACGTTAGC (((.(.(....).).))): in data set [1], the folding enthalpy was -11.2 kcal/mol. In addition, the Tm in data set [2] came out at 27.8 °C.

For GGCCGAGCGAAAGCTGCC (((..(((....)))))), in data set [1], the folding enthalpy is -21.4 kcal/mol. Besides, the Tm in data set [2] was found to be 50.7 °C.

Regarding GGCCGCGAAAGCGAAGCC ((((((....)))..))), the folding enthalpy in data set [1] was -27.7 kcal/mol. Further, the Tm in data set [2] came out at 58.9 °C.

Take GCCCCAGGAAACCGAGGC (((.(.(....).).))): the folding enthalpy in data set [1] was -16.3 kcal/mol. Also, in data set [2], the Tm worked out at 32.6 °C.

For the sequence GTCTGCGAAAGCACTGAC ((((((....)))..))), the folding enthalpy in data set [1] was -15.1 kcal/mol. Further, the Tm in data set [2] worked out at 36.3 °C.

With GCATAGCGAAAGCAGTGC (((..((....))..))), the folding enthalpy in data set [1] is -17 kcal/mol. In data set [2], the Tm stood at 53.7 °C.

GACACCGGAAACGATGTC ((((.((....)).)))): the folding enthalpy in data set [1] is -29.6 kcal/mol. Besides, the Tm in data set [2] amounted to 45.2 °C.

Turning to GCGTTAGGAAACTAATGC ((.((((....)))).)), the folding enthalpy in data set [1] is -43.2 kcal/mol. Besides, the Tm in data set [2] stood at 47.5 °C.

Turning to GACCGAGGAAACTCGATC ((.((((....)))).)), the folding enthalpy in data set [1] was -21.1 kcal/mol. The Tm in data set [2] was determined as 40.7 °C.

With GATCGTAAGAACGATC ((((((....)))))), the folding enthalpy in data set [1] was -35.1 kcal/mol. The Tm in data set [2] was 50.5 °C.

With GGCTCTGGAAACAGAGTC (.(((((....))))).), in data set [1], the folding enthalpy was -35.7 kcal/mol. In addition, the Tm in data set [2] was found to be 52.8 °C.

GATCGACACCTCGATC ((((((....)))))): in data set [1], the folding enthalpy is -44.7 kcal/mol. Also, the Tm in data set [2] is 52.5 °C.

Take GCGTATGGAAACATATGC ((.((((....)))).)): in data set [1], the folding enthalpy is -46.8 kcal/mol. Moreover, the Tm in data set [2] stood at 47.8 °C.
